In ChEMBL document CHEMBL2417367 (Bioorg Med Chem, 2013):
pIC50: −log10 of the molar value.

What was measured:
[1] = molecular target: Epidermal growth factor receptor (Homo sapiens, UniProt P00533); experiment: Inhibition of EGFR (unknown origin) using poly(Glu,Tyr) as substrate after 30 mins by HTRF assay
How it was run: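 HTRF kinase assay with purified kinase protein on precoated poly(Glu,Tyr) 4:1 substrate (20 µg/mL). Buffer was 50 mM HEPES pH 7.0 with DTT, MgCl2, MnCl2 and 0.1% NaN3, plus ATP added from a 10 mM solution. Compounds were in 1% DMSO. Reaction ran 30 min at 25 °C and was stopped with Streptavidin-XL665 and TK antibody-cryptate. Read at 320/615 nm; % inhibition from max/min controls, IC50 from inhibition curves.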

[2] = molecular target: T1, Receptor-type tyrosine-protein kinase FLT3 (Homo sapiens, UniProt P36888); experiment: Inhibition of FLT-3 (unknown origin) using poly(Glu,Tyr) as substrate after 30 mins by HTRF assay
T1 sequence (P36888 whole entry): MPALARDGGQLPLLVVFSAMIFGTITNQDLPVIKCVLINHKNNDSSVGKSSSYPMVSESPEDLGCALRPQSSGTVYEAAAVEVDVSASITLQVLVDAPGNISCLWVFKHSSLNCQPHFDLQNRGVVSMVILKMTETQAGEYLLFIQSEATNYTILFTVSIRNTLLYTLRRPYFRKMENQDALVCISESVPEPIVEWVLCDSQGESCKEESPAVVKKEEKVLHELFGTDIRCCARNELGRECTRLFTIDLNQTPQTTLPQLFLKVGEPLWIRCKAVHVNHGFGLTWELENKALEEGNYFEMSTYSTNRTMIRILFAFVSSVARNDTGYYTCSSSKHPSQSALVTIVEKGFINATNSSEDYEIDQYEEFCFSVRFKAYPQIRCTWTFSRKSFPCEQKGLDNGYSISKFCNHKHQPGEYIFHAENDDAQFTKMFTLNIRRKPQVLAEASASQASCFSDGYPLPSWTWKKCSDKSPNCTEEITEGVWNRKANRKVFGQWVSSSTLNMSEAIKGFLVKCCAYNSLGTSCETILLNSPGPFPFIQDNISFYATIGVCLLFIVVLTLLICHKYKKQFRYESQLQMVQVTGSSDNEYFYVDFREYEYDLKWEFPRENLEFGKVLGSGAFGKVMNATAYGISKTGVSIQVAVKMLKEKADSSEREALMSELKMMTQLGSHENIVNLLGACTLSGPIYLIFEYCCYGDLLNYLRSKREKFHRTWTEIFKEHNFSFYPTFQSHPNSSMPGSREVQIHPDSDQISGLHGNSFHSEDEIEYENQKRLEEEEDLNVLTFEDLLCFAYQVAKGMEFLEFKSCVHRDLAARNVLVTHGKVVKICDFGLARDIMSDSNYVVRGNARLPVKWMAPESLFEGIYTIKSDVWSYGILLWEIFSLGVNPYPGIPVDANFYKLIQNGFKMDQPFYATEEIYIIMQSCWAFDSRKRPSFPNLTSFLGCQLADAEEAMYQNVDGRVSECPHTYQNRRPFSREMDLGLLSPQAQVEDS
How it was run: (§1)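 HTRF kinase assay on plates precoated with poly(Glu,Tyr) 4:1 (20 µg/mL). ATP was added as a 10 mM solution in 50 mM HEPES pH 7.0 buffer with DTT, MgCl2, MnCl2 and 0.1% NaN3. Compounds were in 1% DMSO, and purified kinase started the reaction (30 min, 25 °C). Streptavidin-XL665/TK antibody cryptate stopped it, read at 320/615 nm. Inhibition was scaled to enzyme and no-enzyme controls; IC50 from curves.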

[3] = molecular target: Mast/stem cell growth factor receptor Kit (Homo sapiens, UniProt P10721); experiment: Inhibition of c-KIT (unknown origin) using poly(Glu,Tyr) as substrate after 30 mins by HTRF assay; how it was run: as §1
[4] = molecular target: Platelet-derived growth factor receptor alpha (Homo sapiens, UniProt P16234); experiment: Inhibition of PDGFRalpha (unknown origin) using poly(Glu,Tyr) as substrate after 30 mins by HTRF assay; how it was run: as §1
[5] = molecular target: Vascular endothelial growth factor receptor 2 (Homo sapiens, UniProt P35968); experiment: Inhibition of KDR (unknown origin) using poly(Glu,Tyr) as substrate after 30 mins by HTRF assay; how it was run: as §1
[6] = molecular target: Macrophage-stimulating protein receptor (Homo sapiens, UniProt Q04912); experiment: Inhibition of RON (unknown origin) using poly(Glu,Tyr) as substrate after 30 mins by HTRF assay; how it was run: as §1
MDA-MB-231 = experiment: Cytotoxicity against human MDA-MB-231 cells after 72 hrs by MTT assay; type: functional, cell-based; settings: MDA-MB-231, 72 h
How it was run: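 Cells were grown in MEM with 10% FBS. About 4×10^3 cells per well were seeded and incubated 24 h at 37 °C in 5% CO2. Compounds were then added at set final concentrations for 72 h. MTT (final 5 µg/mL) was added for 4 h at 37 °C, and formazan was dissolved in DMSO and read at 492 nm against a 630 nm reference. Each line was tested three times; IC50 is mean ± SD.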

A549 = experiment: Cytotoxicity against human A549 cells after 72 hrs by MTT assay; type: functional, cell-based; settings: A549, 72 h
SMMC-7721 = experiment: cells; settings: Homo sapiens, SMMC-7721, 72 h
NCI-H460 = experiment: cells; settings: Homo sapiens, NCI-H460, 72 h
cells = settings: Homo sapiens, U-87 MG, 72 h
HT-29 = experiment: cells; settings: Homo sapiens, HT-29, 72 h
MKN-45 = experiment: cells; settings: Homo sapiens, MKN-45, 72 h

Mast/stem cell growth factor receptor Kit, sequence (P10721 whole entry): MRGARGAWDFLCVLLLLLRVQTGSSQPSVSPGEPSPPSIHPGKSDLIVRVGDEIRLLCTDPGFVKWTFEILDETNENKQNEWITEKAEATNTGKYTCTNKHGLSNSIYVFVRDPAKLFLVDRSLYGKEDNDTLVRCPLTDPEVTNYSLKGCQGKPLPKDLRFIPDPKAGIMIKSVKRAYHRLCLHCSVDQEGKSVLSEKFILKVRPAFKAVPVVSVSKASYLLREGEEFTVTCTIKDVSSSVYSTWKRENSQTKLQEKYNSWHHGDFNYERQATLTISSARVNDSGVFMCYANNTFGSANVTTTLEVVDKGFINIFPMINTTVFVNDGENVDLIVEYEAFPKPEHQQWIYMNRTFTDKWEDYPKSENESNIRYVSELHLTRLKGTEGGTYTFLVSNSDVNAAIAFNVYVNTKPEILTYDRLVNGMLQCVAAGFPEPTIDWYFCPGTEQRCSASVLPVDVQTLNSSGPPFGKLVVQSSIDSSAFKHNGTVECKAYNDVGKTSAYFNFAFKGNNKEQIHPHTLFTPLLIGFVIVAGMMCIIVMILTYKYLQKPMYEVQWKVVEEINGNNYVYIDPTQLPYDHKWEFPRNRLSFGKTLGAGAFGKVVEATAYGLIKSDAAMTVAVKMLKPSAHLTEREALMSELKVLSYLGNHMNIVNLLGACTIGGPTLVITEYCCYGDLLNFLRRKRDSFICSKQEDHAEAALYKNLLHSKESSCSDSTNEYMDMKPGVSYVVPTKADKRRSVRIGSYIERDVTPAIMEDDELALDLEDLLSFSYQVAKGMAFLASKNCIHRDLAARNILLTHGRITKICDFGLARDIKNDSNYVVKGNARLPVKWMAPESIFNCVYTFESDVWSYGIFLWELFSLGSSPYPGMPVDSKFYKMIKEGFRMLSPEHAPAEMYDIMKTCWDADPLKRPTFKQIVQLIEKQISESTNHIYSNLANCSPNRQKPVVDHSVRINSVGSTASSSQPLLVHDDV
Vascular endothelial growth factor receptor 2, sequence (P35968 whole entry): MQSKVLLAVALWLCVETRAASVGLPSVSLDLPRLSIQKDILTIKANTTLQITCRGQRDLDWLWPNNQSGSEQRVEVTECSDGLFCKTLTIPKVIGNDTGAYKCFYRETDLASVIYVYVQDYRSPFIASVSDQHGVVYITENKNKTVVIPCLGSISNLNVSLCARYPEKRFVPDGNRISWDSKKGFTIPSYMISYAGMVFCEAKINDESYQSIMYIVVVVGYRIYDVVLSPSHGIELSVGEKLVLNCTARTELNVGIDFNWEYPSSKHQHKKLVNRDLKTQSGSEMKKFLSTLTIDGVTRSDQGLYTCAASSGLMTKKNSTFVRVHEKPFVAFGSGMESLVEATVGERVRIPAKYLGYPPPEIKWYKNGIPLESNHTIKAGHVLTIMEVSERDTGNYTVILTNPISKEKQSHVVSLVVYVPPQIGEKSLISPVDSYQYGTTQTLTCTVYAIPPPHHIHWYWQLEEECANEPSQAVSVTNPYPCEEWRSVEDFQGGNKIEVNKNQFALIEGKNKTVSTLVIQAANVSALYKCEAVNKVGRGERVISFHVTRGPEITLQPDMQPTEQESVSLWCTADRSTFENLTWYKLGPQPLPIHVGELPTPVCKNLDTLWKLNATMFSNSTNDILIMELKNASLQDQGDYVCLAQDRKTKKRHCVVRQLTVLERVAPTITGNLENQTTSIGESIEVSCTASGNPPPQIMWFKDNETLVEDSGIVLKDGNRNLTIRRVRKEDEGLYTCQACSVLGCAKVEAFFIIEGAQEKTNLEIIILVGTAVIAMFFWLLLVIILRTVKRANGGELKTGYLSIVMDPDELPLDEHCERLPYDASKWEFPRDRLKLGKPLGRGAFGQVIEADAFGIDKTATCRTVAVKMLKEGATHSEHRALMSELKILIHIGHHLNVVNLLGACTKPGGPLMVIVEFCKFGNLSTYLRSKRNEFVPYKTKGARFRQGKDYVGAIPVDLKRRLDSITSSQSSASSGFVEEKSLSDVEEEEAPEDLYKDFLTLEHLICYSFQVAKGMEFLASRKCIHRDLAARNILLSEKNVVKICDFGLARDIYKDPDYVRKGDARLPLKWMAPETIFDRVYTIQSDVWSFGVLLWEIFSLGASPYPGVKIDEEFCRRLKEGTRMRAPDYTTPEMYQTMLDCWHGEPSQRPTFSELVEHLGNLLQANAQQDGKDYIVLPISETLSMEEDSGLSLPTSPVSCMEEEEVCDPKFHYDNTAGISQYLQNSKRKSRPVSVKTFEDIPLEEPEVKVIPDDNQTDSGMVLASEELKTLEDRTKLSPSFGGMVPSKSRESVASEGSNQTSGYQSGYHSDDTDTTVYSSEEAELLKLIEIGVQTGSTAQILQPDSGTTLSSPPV
Macrophage-stimulating protein receptor, sequence (Q04912 25-304 limits assumed): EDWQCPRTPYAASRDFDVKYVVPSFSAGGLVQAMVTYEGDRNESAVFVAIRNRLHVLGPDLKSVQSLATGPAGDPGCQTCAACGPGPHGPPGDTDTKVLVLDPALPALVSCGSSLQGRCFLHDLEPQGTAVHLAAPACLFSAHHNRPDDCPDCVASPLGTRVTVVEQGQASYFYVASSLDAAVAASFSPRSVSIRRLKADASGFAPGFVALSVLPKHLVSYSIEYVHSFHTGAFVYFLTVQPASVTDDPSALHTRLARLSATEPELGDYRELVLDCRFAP
Macrophage-stimulating protein receptor, sequence (Q04912 310-1400 limits assumed): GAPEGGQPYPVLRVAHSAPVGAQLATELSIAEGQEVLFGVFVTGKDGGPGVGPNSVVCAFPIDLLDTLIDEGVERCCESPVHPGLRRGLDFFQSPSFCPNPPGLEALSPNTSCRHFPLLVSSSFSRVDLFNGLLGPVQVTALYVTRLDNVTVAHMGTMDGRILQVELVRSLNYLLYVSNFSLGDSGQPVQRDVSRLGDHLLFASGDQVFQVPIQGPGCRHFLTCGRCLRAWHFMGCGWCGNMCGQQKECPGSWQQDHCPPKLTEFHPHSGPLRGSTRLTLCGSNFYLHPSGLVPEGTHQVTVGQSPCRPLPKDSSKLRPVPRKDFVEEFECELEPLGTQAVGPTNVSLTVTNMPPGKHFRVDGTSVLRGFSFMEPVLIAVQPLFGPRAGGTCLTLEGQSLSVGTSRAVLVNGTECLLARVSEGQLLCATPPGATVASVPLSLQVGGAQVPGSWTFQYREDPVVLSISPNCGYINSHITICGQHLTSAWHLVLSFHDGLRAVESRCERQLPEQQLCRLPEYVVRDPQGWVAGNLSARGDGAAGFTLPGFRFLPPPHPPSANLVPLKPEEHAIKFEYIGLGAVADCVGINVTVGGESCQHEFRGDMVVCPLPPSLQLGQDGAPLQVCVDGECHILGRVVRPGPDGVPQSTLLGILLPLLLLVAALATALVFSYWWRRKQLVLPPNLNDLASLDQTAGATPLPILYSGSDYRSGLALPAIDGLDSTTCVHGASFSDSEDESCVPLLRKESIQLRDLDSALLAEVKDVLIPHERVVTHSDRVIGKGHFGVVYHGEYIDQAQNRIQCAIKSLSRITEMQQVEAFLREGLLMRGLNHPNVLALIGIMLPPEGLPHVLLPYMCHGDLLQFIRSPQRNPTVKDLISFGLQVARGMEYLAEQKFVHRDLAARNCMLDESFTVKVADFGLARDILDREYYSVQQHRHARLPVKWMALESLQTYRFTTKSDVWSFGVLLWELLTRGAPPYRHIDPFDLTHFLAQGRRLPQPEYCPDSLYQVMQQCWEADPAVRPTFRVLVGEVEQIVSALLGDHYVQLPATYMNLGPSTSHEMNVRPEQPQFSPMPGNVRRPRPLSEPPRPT
Platelet-derived growth factor receptor alpha, sequence (P16234 whole entry): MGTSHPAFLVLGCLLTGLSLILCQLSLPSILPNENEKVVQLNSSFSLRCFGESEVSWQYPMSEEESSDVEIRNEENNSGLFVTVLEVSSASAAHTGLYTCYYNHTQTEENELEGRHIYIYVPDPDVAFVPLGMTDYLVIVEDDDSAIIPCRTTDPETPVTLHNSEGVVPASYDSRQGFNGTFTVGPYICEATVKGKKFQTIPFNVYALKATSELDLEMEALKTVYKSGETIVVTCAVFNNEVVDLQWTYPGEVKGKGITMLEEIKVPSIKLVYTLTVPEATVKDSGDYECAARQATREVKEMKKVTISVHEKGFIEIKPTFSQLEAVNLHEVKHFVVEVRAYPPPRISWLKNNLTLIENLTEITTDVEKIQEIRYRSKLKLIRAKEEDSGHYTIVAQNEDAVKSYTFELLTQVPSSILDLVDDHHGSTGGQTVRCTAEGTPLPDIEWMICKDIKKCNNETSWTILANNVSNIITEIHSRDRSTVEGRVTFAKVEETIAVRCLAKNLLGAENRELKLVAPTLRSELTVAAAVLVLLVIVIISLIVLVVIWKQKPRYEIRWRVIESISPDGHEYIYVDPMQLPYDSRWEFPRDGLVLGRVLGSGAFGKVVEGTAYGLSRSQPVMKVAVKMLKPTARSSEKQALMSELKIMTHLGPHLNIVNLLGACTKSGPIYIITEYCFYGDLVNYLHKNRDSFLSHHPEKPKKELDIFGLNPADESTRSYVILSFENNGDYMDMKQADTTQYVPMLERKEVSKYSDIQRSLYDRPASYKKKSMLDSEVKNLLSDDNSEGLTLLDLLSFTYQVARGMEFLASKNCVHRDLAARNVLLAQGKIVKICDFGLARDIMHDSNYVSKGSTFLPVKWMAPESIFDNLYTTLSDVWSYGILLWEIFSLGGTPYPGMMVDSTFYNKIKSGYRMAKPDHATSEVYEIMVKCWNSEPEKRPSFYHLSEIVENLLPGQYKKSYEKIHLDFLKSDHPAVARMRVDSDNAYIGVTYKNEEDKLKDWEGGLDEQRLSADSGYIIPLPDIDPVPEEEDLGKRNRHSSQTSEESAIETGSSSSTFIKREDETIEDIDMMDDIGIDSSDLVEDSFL

Structure (SMILES): COc1cc2c(Oc3ccc(NC(=O)N/N=C/c4ccc(F)cc4F)cc3F)ccnc2cc1OCCCN1CCC(C)CC1
- pIC50 [1]: < 4.00
- pIC50 [2]: 6.42
- pIC50 [3]: 6.64
- pIC50 [4]: 6.41
- pIC50 [5]: 6.16
- pIC50 [6]: 7.73
- pIC50 (MDA-MB-231): 5.96
- pIC50 (A549): 7.10
- pIC50 (SMMC-7721): 6.54
- pIC50 (NCI-H460): 7.24
- pIC50 (cells): 8.01
- pIC50 (HT-29): 7.10
- pIC50 (MKN-45): 6.29
